For data set [1], the target named is Insulin-degrading enzyme (Homo sapiens) (UniProt P14735). Description: (§1) Inhibition of human recombinant IDE-mediated amyloid beta (16 to 23) hydrolysis using ATTO 655-Cys-Lys-Leu-Val-Phe-Phe-Ala-Glu-Asp-Trp as substrate preincubated for 10 mins measured after 30 mins by spectrophotometer analysis.
Data set [2] has the same target. Description: Reversible inhibition of human recombinant IDE-mediated amyloid beta (16 to 23) hydrolysis using ATTO 655-Cys-Lys-Leu-Val-Phe-Phe-Ala-Glu-Asp-Trp as substrate at 20 uM preincubated for 20 mins measured measured after 100 fold dilution by spectrophotometer analysis.
Data set [3] shares this target. Description: Competitive inhibition of human recombinant IDE-mediated amyloid beta (16 to 23) hydrolysis using ATTO 655-Cys-Lys-Leu-Val-Phe-Phe-Ala-Glu-Asp-Trp as substrate. The method, boiled down: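 Human recombinant IDE (1.87 ng/μL) preincubated 10 min at 37 °C with compound in 50 mM Hepes, 100 mM NaCl, pH 7.4. Reaction started with quenched ATTO 655-labelled peptide substrate (5 μM final), 1% DMSO final. Fluorescence read after 30 min (ex 635, em 750 nm). 8-point dose-response curves, average of at least three independent measurements. EDTA reference (2 mM).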

For a further data set, the target named is T1, Insulin-degrading enzyme (Homo sapiens, UniProt P14735).
T1 sequence (P14735 whole entry): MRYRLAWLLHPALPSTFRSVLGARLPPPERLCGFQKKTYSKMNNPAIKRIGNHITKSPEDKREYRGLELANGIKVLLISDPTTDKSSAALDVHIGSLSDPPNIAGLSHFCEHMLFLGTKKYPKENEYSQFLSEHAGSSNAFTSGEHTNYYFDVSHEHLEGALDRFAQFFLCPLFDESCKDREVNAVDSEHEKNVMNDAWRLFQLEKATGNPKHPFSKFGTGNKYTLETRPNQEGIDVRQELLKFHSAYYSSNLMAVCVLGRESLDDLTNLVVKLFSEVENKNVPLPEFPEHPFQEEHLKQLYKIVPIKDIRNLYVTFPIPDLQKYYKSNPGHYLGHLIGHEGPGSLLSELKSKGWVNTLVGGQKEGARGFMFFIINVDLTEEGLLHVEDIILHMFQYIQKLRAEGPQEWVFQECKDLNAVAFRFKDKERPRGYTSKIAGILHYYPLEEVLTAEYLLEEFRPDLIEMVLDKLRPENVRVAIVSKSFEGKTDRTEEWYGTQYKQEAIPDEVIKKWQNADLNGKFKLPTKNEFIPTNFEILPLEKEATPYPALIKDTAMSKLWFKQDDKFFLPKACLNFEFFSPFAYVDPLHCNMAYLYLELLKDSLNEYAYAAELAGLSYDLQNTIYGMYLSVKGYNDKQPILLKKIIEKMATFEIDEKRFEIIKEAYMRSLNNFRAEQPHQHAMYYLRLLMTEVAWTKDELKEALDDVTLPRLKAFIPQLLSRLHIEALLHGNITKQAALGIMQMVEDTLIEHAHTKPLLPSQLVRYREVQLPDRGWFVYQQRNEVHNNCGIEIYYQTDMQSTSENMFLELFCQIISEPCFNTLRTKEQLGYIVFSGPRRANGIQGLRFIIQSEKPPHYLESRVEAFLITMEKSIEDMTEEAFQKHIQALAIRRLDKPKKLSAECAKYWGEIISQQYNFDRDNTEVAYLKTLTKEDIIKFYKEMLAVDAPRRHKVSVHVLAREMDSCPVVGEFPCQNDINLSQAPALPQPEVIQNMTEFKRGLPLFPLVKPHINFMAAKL
Described as §1.

For another data set, the target named is Neprilysin (Homo sapiens, UniProt P08473). Description: Inhibition of human NEP-mediated amyloid beta hydrolysis.
Data set [4] has as its target T2, Endothelin-converting enzyme 1 (Homo sapiens, UniProt P42892).
T2 sequence (P42892 whole entry): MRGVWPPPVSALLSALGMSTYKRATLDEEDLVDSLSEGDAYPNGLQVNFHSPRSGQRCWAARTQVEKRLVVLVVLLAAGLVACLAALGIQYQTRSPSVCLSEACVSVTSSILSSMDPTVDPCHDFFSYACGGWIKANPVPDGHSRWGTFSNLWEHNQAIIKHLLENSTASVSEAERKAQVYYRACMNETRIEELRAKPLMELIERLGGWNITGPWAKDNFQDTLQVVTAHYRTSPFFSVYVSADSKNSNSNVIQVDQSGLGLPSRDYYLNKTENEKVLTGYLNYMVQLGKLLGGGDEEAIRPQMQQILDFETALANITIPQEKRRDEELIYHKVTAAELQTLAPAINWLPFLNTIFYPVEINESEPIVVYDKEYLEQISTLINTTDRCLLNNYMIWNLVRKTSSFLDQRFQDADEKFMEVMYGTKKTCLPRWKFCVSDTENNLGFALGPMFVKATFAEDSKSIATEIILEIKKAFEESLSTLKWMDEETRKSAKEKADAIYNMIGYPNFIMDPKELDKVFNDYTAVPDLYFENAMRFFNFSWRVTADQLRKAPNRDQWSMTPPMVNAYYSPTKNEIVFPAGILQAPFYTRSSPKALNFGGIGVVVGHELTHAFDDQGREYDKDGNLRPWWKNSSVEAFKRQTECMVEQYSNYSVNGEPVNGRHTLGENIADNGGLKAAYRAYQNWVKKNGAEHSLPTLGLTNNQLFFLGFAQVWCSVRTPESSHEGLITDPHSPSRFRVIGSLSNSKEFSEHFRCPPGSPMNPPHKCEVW
Description: Inhibition of human recombinant ECE1-mediated amyloid beta hydrolysis after 45 mins by fluorimetry assay.

In data set [5] the target is Angiotensin-converting enzyme (Homo sapiens, UniProt P12821). Description: Inhibition of human ACE-mediated amyloid beta hydrolysis.
Data set [6] addresses Angiotensin-converting enzyme 2 (Homo sapiens, UniProt Q9BYF1). Description: Inhibition of human recombinant ACE2-mediated amyloid beta hydrolysis using Mca-Tyr-Val-Ala-Asp-Pro-Ala-Lys-(DNP)-OH as substrate after 20 mins by fluorimetry assay.
Data set [7] addresses Disintegrin and metalloproteinase domain-containing protein 17 (Homo sapiens, UniProt P78536). Description: Inhibition of human recombinant TACE-mediated amyloid beta hydrolysis after 5 mins by fluorimetry assay.
The target of another data set is T3, Interstitial collagenase (Homo sapiens, UniProt P03956).
T3 sequence (P03956 whole entry): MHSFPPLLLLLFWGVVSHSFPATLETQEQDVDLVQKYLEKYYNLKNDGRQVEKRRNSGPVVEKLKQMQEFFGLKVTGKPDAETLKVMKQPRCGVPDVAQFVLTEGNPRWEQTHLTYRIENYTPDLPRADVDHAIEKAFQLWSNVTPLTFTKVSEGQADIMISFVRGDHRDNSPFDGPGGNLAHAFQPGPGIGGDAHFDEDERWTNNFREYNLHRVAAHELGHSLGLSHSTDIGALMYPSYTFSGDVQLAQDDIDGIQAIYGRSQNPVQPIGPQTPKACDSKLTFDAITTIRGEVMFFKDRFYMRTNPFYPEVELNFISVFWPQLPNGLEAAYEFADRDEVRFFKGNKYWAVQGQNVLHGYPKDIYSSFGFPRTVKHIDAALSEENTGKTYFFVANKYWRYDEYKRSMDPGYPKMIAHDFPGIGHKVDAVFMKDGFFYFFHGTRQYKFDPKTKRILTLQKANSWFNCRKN
Description: Inhibition of human recombinant MMP1-mediated amyloid beta hydrolysis using DNP-Pro-Cha-Gly- Cys(Me)-His-Ala- Lys(n-Me-Abz)-NH2 as substrate after 40 mins by fluorimetry assay.

Another data set concerns the target Collagenase 3 (Homo sapiens, UniProt P45452). Description: Inhibition of human recombinant MMP13-mediated amyloid beta hydrolysis after 10 mins by fluorimetry assay.
Data set [8] can be described thus: Solubility of the compound in PBS at pH 7.4. It counts as physicochemical.
Data set [9] is described as follows: PBS-octanol partition coefficient, log D of the compound. It counts as physicochemical.
Data set [10] is described as follows: Half life in mouse plasma at 10 uM by LC-MS/MS analysis. It counts as ADME, cell-free.
The nature of data set [11]: Half life in human liver microsomes at 1 uM by LC-MS/MS analysis. It counts as ADME.
A short description of data set [12]: Half life in IHH cell culture medium at 10 uM by LC-MS/MS analysis. The data set is classed as physicochemical, HH. The method in brief:
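Stability measured in William's E medium with 10% fetal calf serum.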

Structures are written as SMILES. ≈ marks a conversion by molar mass, not a printed value. Calls of active or inactive are those of the source. The calls are words filed in the database; no cut-off is given here. A value given as a limit tells only on which side of the number the result lay.

Sequence of Disintegrin and metalloproteinase domain-containing protein 17 (P78536 whole entry, the tested form may be a part): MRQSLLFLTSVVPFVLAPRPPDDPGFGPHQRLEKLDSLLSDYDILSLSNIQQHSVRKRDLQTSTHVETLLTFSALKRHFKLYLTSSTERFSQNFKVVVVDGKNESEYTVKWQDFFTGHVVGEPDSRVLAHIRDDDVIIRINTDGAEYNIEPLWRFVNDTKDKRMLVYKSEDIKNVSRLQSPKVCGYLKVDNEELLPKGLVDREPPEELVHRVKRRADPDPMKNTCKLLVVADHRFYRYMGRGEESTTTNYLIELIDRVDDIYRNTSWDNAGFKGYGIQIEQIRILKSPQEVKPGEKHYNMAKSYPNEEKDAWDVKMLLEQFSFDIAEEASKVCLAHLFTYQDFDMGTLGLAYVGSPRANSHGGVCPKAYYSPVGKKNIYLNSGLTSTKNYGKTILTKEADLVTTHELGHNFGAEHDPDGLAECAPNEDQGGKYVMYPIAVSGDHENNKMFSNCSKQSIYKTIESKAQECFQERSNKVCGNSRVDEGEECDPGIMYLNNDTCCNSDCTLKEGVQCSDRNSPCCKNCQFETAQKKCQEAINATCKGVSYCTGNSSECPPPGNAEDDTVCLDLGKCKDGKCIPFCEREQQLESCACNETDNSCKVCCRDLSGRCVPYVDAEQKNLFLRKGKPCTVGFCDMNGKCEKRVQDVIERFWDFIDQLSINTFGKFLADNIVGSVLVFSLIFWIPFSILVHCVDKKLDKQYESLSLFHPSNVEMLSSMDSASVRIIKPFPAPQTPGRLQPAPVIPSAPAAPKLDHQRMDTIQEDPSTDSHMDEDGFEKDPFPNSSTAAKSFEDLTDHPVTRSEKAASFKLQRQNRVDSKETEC
Sequence of Angiotensin-converting enzyme 2 (Q9BYF1 whole entry, the tested form may be a part): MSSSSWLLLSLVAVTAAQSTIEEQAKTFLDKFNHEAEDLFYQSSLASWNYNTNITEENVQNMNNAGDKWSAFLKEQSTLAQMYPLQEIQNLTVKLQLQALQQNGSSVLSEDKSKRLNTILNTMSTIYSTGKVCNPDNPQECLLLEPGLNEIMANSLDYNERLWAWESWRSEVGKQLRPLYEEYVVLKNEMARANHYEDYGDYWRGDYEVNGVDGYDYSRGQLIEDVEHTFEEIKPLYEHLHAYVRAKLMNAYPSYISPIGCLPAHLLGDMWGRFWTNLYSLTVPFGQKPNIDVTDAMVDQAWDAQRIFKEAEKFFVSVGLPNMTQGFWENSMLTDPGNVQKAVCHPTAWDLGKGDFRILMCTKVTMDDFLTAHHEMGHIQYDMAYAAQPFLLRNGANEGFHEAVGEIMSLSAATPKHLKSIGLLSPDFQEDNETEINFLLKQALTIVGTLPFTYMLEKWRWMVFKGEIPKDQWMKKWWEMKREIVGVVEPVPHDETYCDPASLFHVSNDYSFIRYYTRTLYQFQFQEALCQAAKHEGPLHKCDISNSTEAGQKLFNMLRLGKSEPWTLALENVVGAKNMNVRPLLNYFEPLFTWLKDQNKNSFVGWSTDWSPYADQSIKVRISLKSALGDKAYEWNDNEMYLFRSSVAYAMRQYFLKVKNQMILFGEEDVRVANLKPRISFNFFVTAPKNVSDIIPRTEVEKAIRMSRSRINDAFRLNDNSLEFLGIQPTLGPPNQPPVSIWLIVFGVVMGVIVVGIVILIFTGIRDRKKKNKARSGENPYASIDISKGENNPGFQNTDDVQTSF
Sequence of Neprilysin (P08473 whole entry): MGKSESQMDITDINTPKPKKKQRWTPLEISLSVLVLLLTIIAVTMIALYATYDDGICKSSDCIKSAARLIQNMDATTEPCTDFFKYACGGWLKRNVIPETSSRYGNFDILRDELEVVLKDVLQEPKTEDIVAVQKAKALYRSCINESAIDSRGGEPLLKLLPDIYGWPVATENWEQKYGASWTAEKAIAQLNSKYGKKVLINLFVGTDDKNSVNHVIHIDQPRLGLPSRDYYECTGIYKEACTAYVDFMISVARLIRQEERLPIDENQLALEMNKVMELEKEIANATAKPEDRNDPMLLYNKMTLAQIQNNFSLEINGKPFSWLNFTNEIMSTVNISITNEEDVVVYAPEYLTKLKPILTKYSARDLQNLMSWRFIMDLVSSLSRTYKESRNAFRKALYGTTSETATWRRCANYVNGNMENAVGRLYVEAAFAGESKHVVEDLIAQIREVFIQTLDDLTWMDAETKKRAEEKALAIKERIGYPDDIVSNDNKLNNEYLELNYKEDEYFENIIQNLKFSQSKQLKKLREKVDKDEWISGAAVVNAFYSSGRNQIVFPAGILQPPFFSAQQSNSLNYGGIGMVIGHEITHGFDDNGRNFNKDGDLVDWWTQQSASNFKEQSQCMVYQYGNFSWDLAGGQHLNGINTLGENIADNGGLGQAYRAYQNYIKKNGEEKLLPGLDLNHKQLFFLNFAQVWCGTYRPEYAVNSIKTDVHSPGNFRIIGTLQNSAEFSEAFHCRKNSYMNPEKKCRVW
Sequence of Angiotensin-converting enzyme (P12821 whole entry): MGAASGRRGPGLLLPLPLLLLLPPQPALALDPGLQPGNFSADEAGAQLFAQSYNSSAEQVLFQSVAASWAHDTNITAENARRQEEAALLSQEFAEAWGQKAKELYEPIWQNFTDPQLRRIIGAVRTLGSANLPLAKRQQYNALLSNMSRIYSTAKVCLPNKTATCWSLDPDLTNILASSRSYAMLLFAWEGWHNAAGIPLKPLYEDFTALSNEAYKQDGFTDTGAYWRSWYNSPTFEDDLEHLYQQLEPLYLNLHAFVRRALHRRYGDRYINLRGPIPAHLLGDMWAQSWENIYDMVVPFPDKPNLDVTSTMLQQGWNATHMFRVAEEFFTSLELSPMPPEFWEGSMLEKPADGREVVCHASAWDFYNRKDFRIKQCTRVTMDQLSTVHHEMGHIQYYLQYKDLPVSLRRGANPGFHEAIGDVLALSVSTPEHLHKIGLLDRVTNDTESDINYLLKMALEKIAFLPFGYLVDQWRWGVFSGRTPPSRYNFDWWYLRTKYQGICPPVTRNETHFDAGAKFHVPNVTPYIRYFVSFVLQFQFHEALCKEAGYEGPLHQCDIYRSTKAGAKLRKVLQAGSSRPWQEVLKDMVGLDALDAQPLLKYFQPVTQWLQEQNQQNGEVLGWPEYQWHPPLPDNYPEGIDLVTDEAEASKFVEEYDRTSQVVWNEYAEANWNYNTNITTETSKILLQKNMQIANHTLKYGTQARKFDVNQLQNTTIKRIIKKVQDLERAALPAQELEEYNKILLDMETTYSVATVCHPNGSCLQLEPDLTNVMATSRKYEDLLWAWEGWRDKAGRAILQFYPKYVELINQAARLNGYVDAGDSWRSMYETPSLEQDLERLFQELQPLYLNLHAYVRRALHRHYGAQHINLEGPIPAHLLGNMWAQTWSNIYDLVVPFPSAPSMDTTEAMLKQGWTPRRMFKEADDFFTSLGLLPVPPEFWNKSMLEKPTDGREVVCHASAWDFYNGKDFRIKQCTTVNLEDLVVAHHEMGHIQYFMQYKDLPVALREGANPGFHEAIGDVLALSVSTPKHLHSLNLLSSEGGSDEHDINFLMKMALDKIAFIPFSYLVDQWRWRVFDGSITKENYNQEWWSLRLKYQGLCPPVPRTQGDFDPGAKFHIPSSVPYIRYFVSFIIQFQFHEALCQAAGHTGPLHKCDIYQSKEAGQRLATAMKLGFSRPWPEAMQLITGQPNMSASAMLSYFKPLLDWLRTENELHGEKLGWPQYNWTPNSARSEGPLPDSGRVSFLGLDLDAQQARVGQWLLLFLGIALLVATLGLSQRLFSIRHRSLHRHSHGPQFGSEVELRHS

As for `COC(=O)[C@H](Cc1c[nH]cn1)NC(=O)CN(CC(=O)O)Cc1ccccc1`, in data set [1], the inhibition result is “Dose-dependent effect”. For the same compound, the inhibition entry in data set [2] and in [3] was “Active” each time.
In general, IC50 refers to the point on the concentration scale where inhibition reaches its midpoint. On to `COC(=O)[C@H](Cc1ccccc1)NC(=O)CN(CC(=O)O)Cc1ccccc1`, for which the 50% inhibitory concentration (IC50) at Insulin-degrading enzyme was more than 100 µM.
In general, solubility refers to how much of the substance goes into solution per volume. A lower solubility goes with a poorly soluble substance. One may read the logD as lipophilicity at a set pH, counting ionised and neutral species. What is called half-life is the time in which the quantity being followed falls by half. Low values mean rapid decline, high ones slow decline. As to `CNC(=O)[C@H](Cc1c[nH]cn1)NC(=O)CN(CCCc1ccccc1)CC(=O)O`, the IC50 (against Neprilysin; in [4]; in data set [5]; in data set [6]; in [7]; on Interstitial collagenase) was more than 100 µM in each case. Also, the IC50 at Collagenase 3 is more than 100 µM. In data set [8], this compound showed a solubility of 68 µM (≈ 27.3 µg/mL). The compound further showed a logD in data set [9] of -1.4. In addition, the results for the half-life at 10 µM in [10] and in [12] were more than 48 h and more than 24 h, respectively. This compound also had a half-life at 1 µM in data set [11] of more than 0.667 h.
As to `COC(=O)[C@H](Cc1c[nH]cn1)NC(=O)CN(CC(=O)O)C(=O)c1ccccc1`, the IC50 at Insulin-degrading enzyme is more than 100 µM.
For the compound `COC(=O)[C@H](Cc1c[nH]cn1)NC(=O)CN(CCCc1ccccc1)CC(=O)O`, the IC50 at Insulin-degrading enzyme came to 0.6 µM.

The record behind these values is ChEMBL document CHEMBL3232818, “Imidazole-derived 2-[N-carbamoylmethyl-alkylamino]acetic acids, substrate-dependent modulators of insulin-degrading enzyme in amyloid-β hydrolysis” (Eur J Med Chem, 2014).
